Data reported in ChEMBL document CHEMBL2146381, “Structure-activity relationship (SAR) study of ethyl 2-amino-6-(3,5-dimethoxyphenyl)-4-(2-ethoxy-2-oxoethyl)-4H-chromene-3-carboxylate (CXL017) and the potential of the lead against multidrug resistance in cancer treatment” (J Med Chem, 2012).

Experiments:
HL-60 [1] = assay: Cytotoxicity against human HL60 cells assessed as cell viability after 48 hrs by celltiter-blue assay; type: functional, cell-based; settings: HL-60, 48 h
Method in brief: (§1)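 Tumour cell growth inhibition was measured in vitro, following the lab's established procedure. IC50 values are the mean of at least two independent experiments, each run in triplicate.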

K562 [2] = assay: Ratio of IC50 for doxorubicin-resistant human K562 cells to IC50 for human K562 cells; type: functional
Method in brief: (§2)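 Each resistant subline and its matched parental line were tested in the same growth-inhibition assay, with IC50 taken as the mean of at least two independent experiments in triplicate. The MDR/parental IC50 ratio is reported as relative sensitivity: above 1 means resistance, below 1 means collateral sensitivity. Parental lines came from different sources for each resistant pair.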

HL-60 [3] = assay: Ratio of IC50 for doxorubicin-resistant human HL60 cells to IC50 for human HL60 cells; type: functional; method in brief: as §2
K562 [4] = assay: Ratio of IC50 for human K562/HHT300 cells to IC50 for human K562 cells; type: functional; method in brief: as §2
CCRF-CEM [5] = assay: Ratio of IC50 for human CCRF-CEM/C2 cells IC50 for human CCRF-CEM cells; type: functional; method in brief: as §2
HL-60 [6] = assay: Ratio of IC50 for human HL60/ADR cells to IC50 for human HL60 cells; type: functional; method in brief: as §2
HL-60 [7] = assay: Ratio of IC50 for daunorubicin-resistant human HL60 cells to IC50 for human HL60 cells; type: functional; method in brief: as §2
HL-60 [8] = assay: Ratio of IC50 for human HL60/MX2 cells to IC50 for human HL60 cells; type: functional; method in brief: as §2
CCRF-CEM [9] = assay: Ratio of IC50 for human CCRF-CEM/VM-1-5 cells IC50 for human CCRF-CEM cells; type: functional; method in brief: as §2
CCRF-CEM [10] = assay: Cytotoxicity against human CCRF-CEM cells assessed as cell viability after 48 hrs by celltiter-blue assay; type: functional, cell-based; method in brief: as §1
CCRF-CEM [11] = assay: Ratio of IC50 for human CCRF-CEM/VLB100 cells IC50 for human CCRF-CEM cells; type: functional; method in brief: as §2
K562 [12] = assay: Cytotoxicity against human K562 cells assessed as cell viability after 48 hrs by celltiter-blue assay; type: functional, cell-based; settings: K562, 48 h; method in brief: as §1

Structure (SMILES) | IC50 (HL-60 [1]) [nM] | Ratio IC50 (K562 [2]) | Ratio IC50 (HL-60 [3]) | Ratio IC50 (K562 [4]) | Ratio IC50 (CCRF-CEM [5]) | Ratio IC50 (HL-60 [6]) | Ratio IC50 (HL-60 [7]) | Ratio IC50 (HL-60 [8]) | Ratio IC50 (CCRF-CEM [9]) | IC50 (CCRF-CEM [10]) [nM] | Ratio IC50 (CCRF-CEM [11]) | IC50 (K562 [12]) [nM]
C#CCOC(=O)CC1C(C(=O)OCC)=C(N)Oc2ccc(-c3ccc(N)cc3)cc21 (racemic) | 10500 | – | – | – | – | – | – | – | – | – | – | –
C#CCOC(=O)CC1C(C(=O)OCC#C)=C(N)Oc2ccc(-c3ccc(N)cc3)cc21 (racemic) | 610 | 1.08 | 0.6 | 1.1 | 0.54 | 0.26 | 0.27 | 1 | 0.42 | 1470 | 0.93 | 2360
CCOC(=O)CC1C(C(=O)OCC)=C(N)Oc2ccc(-c3cccc(NC)c3)cc21 (racemic) | 7450 | – | – | – | – | – | – | – | – | – | – | –
C#CCOC(=O)CC1C(C(=O)OCC)=C(N)Oc2ccc(-c3cccc(NC)c3)cc21 (racemic) | 7130 | – | – | – | – | – | – | – | – | – | – | –
C#CCOC(=O)CC1C(C(=O)OCC#C)=C(N)Oc2ccc(-c3cccc(NC)c3)cc21 (racemic) | 880 | – | – | – | – | – | – | – | – | – | – | –
C#CCOC(=O)CC1C(C(=O)OCC#C)=C(N)Oc2ccc(-c3cccc(N(C)C)c3)cc21 (racemic) | 12000 | – | – | – | – | – | – | – | – | – | – | –
C#CCOC(=O)CC1C(C(=O)OCC)=C(N)Oc2ccc(-c3cccc(NCC)c3)cc21 (racemic) | 17200 | – | – | – | – | – | – | – | – | – | – | –
C#CCOC(=O)CC1C(C(=O)OCC#C)=C(N)Oc2ccc(-c3cccc(NCC)c3)cc21 (racemic) | 1860 | – | – | – | – | – | – | – | – | – | – | –
C#CCOC(=O)CC1C(C(=O)OCC#C)=C(N)Oc2ccc(-c3cccc(NC(=O)CCl)c3)cc21 (racemic) | 5300 | – | – | – | – | – | – | – | – | – | – | –
CCOC(=O)CC1C(C(=O)OCC)=C(N)Oc2ccc(-c3cccc(C(N)=O)c3)cc21 (racemic) | 5400 | – | – | – | – | – | – | – | – | – | – | –
C#CCOC(=O)CC1C(C(=O)OCC#C)=C(N)Oc2ccc(-c3cccc(-n4cnnn4)c3)cc21 (racemic) | 1620 | – | – | – | – | – | – | – | – | – | – | –
C#CCOC(=O)CC1C(C(=O)OCC#C)=C(N)Oc2ccc(-c3ccc(NC)cc3)cc21 (racemic) | 2450 | – | – | – | – | – | – | – | – | – | – | –
C#CCOC(=O)CC1C(C(=O)OCC#C)=C(N)Oc2ccc(-c3ccc(N(C)C)cc3)cc21 (racemic) | 2560 | – | – | – | – | – | – | – | – | – | – | –
C#CCOC(=O)CC1C(C(=O)OCC)=C(N)Oc2ccc(-c3ccc(NCC)cc3)cc21 (racemic) | 33000 | – | – | – | – | – | – | – | – | – | – | –
C#CCOC(=O)CC1C(C(=O)OCC#C)=C(N)Oc2ccc(-c3ccc(NCC)cc3)cc21 (racemic) | 7270 | – | – | – | – | – | – | – | – | – | – | –
CCOC(=O)CC1C(C(=O)OCC)=C(N)Oc2ccc(-c3cc(OC)cc(OC)c3)cc21 (racemic) | 10700 | – | – | – | – | – | – | – | – | – | – | –
CN(C)CC[C@H](CSc1ccccc1)Nc1ccc(S(=O)(=O)NC(=O)c2ccc(N3CCN(Cc4ccccc4-c4ccc(Cl)cc4)CC3)cc2)cc1[N+](=O)[O-] [ABT 737] | 760 | 2.7 | 19.7 | 2.3 | 0.2 | 4.5 | 4.9 | 1.5 | 2.2 | 740 | 0.3 | 34700
Nc1ccn([C@@H]2O[C@H](CO)[C@@H](O)[C@@H]2O)c(=O)n1 [CYTARABINE] | 49 | 1.5 | 7.5 | 7 | 4.1 | 0.1 | – | 0.4 | 6.5 | 6 | 1 | 14000
COc1cccc2c1C(=O)c1c(O)c3c(c(O)c1C2=O)C[C@@](O)(C(=O)CO)C[C@@H]3O[C@H]1C[C@H](N)[C@H](O)[C@H](C)O1 [DOXORUBICIN] | 40 | >10 | >100 | >20 | 6.7 | >15 | >50 | 5.3 | >15 | 110 | – | 440
COc1cc([C@@H]2c3cc4c(cc3[C@@H](O[C@@H]3O[C@@H]5CO[C@@H](C)O[C@H]5[C@H](O)[C@H]3O)[C@H]3COC(=O)[C@H]23)OCO4)cc(OC)c1O [ETOPOSIDE] | 110 | >15 | >200 | >1000 | 2.5 | >10 | >50 | 9 | >50 | 240 | 8.6 | 2300
O=C1c2c(O)ccc(O)c2C(=O)c2c(NCCNCCO)ccc(NCCNCCO)c21 [MITOXANTRONE] | 16 | 5.1 | >20 | >10 | 3 | 2.4 | >10 | >20 | >30 | 36 | 2.3 | 510
C/C=C(/C)C(=O)O[C@H]1C(C)=C2[C@H]([C@@H]1OC(=O)CCCCCCC)[C@@](C)(OC(C)=O)C[C@H](OC(=O)CCC)[C@@]1(O)[C@H]2OC(=O)[C@@]1(C)O [THAPSIGARGIN] | 7 | 4.2 | >50 | >10 | 1.45 | 1 | >50 | 0.02 | 1 | 270 | 7.7 | 170
CC[C@]1(O)C[C@H]2CN(CCc3c([nH]c4ccccc34)[C@@](C(=O)OC)(c3cc4c(cc3OC)N(C=O)[C@H]3[C@@](O)(C(=O)OC)[C@H](OC(C)=O)[C@]5(CC)C=CCN6CC[C@]43[C@@H]65)C2)C1 [VINCRISTINE] | 0.06 | >1000 | >1000 | >1000 | 1 | 1 | – | 1 | 1 | 0.17 | >1000 | 0.1
